ZTA counter – ZTA (EBV) inhibition in EBNA-1 counter-screen; inhibition, % at 11 µM; AID 2234; ZTA-DNA binding, fluorescence polarization; P03206; 0.15% of 320,000 active; in the data active = inhibition above about 33%
Target sequence (P03206 whole entry, looked up): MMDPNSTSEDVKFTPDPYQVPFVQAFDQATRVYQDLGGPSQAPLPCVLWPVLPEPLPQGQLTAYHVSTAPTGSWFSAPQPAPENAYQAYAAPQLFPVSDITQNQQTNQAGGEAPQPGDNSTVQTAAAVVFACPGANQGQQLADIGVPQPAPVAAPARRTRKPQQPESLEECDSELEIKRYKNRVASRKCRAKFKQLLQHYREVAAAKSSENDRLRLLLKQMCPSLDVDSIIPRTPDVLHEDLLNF
FGF22 binding – FGF22 (human) thermal shift binding; Q9HCT0; recombinant FGF22 thermal shift, SYPRO orange fluorescence; percent of sucrose octasulfate shift, DMSO zero; activity (Tm shift, normalised), % at 9.99 µM; 1.5% of 340,000 active;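 active = mean Tm shift, scaled 0 neutral to 100 positive control, at about 1.3% or above, every replicate too, limit read from the data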
Target sequence (Q9HCT0 whole entry, looked up): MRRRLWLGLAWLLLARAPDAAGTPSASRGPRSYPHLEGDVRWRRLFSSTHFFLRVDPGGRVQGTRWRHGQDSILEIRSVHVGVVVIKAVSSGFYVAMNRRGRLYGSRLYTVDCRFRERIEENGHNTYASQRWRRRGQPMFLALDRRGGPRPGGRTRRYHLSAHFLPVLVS
NR3A LBD binder – modulates the human NR3A ligand-binding domain; NR3A LBD differential scanning fluorimetry, Tm shift; 0% = protein alone, 100% = glycine-bound protein; 2.5% of 340,000 active; Tm shift relative to glycine control, % at 25 µM; AID 1259313;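 active = melting temperature shift of at least 10% of the positive control shift, at one fixed dose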
DNA FID counter – fluorescent intercalator displacement, NS3 helicase counter-screen; inhibition, % at 7.9 µM; 0.17% of 290,000 active; DNA fluorescent intercalator displacement, fluorescence; in the data active = inhibition above about 37%;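 also: 0% = vehicle and 100% = reference compound; higher means more ethidium bromide displaced from hairpin DNA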
NS3 helicase inh – blocks Hepatitis C virus NS3 helicase unwinding; inhibition, % at 10.9 µM; AID 1800; 0.56% of 290,000 active; NS3 helicase DNA unwinding, Cy5 molecular beacon fluorescence;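 active = inhibition above the mean of all tested compounds plus 3 SD, set per campaign, cut at about 35% in these data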;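 also: 0% = DMSO wells and 100% = thioflavine S control wells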
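Material: hepatitis C virus NS3 helicase domain fragment enzyme; measured by: Cy5 fluorescence, 0 and 60 min reads; control set: DMSO and thioflavine S; incubation: 60 min unwinding reaction at 25 °C after ATP addition; read-out basis: % inhibition from 60/0 min fluorescence ratio, DMSO 0%, thioflavine S 100%; repeats: singlicate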
EBNA-1 inhibitor – blocks EBNA-1 binding to DNA. 0.34% of 300,000 active. inhibition, % at 14.8 µM. AID 1950. EBNA-1 DNA binding, fluorescence polarization; in the data active = inhibition above about 28%
An asterisk follows results filed as active; · = no result shown. The list is not random: actives were taken first. Their share in the collection is about 3.6%.

SMILES | ZTA counter | FGF22 binding | NR3A LBD binder | DNA FID counter | NS3 helicase inh | EBNA-1 inhibitor
COc1ccc(NC(=O)CN2C(=O)N(C)Cc3ccccc32)c(C)c1 | 0 | 44* | 2 | -17 | 15 | -5
Cc1ccc(S(=O)(=O)N[C@@H]2CC[C@@H](CC(=O)NCCCN(C)C)O[C@@H]2CO)cc1 | · | 0 | · | · | · | ·
Cc1ccccc1CN(C)CC(=O)Nc1ccccc1-c1ccccc1 | 9 | · | 23* | -17 | -7 | -8
COc1ccc2cc3c(N)nn(C(=O)c4ccc(Cl)c([N+](=O)[O-])c4)c3nc2c1 | 4 | 0 | 22* | 2 | 11 | 8
O=C(C[C@H]1CC[C@H](NC(=O)Nc2ccccc2)[C@@H](CO)O1)NCc1ccccn1 | · | 0 | · | · | · | ·
O=C(NN=C1CCCCCC1)c1c[nH]c2ccccc12 | 0 | · | 20* | -5 | 7 | 2
CCCN1CCN(CCCNC(=S)Nc2ccc3nc(N4CCN(CC)CC4)cc(C)c3c2)CC1 | -3 | 0 | 0 | 37* | 15 | 4
C[C@@H]1CN([C@@H](C)CO)C(=O)c2cccc(NC(=O)C3CC3)c2O[C@@H]1CN(C)C(=O)Nc1cccc2ccccc12 | · | 1 | · | · | · | ·
CN(C)C(=O)c1ccc(-c2ccc([C@H]3[C@@H](C#N)N(C(=O)C4CCC4)[C@@H]3CO)cc2)cc1 | · | 0 | · | · | · | ·
C[C@@H]1CN([C@H](C)CO)C(=O)c2cccc(NC(=O)C3CC3)c2O[C@@H]1CN(C)S(=O)(=O)c1cn(C)cn1 | · | 0 | · | · | · | ·
COc1ccc(-c2cc(-c3ccccc3)no2)cc1 | -3 | 0 | -13 | · | · | -1
Oc1[nH]c(=S)sc1/C=C1\C(c2ccccc2)=Nc2ccccc21 | 6 | · | 16* | 4 | -2 | 20
CC(C)c1ccc2occ(-c3nn[nH]n3)c(=O)c2c1 | 1 | 44* | 0 | -5 | -2 | -4
Cc1ccc(-c2cc(C(=O)Nc3c(C)n(C)n(-c4ccccc4)c3=O)c3ccccc3n2)cc1 | · | 43* | 0 | · | · | ·
CN(C)CC(=O)Nc1ccc2c(c1)[C@@H]1C[C@H](CC(=O)N3CCOCC3)O[C@H](CO)[C@@H]1O2 | · | 0 | · | · | · | ·
CC(C)CCNC(=S)Nc1ccccc1F | -1 | 0 | 14* | -4 | 4 | 1
COc1cc(/C=N/Nc2ccc(C(=O)O)cc2)ccc1O | -2 | 0 | 27* | 0 | 10 | 1
C/C(=N/Nc1ccc(C(=O)c2c(C)cc3ccccn23)cc1[N+](=O)[O-])c1ccc(O)cc1 | · | 0 | 11* | · | · | ·
Cc1snc(S(=O)(=O)/C(C#N)=N/Nc2ccc(C(F)(F)F)cc2)c1C#N | -1 | · | 24* | -41 | -4 | 9
Oc1ccc(-c2csc(Nc3ccc4c(c3)OCO4)n2)c(O)c1 | · | 0 | 7 | · | · | ·
Clc1cccc(-c2nc(NCCCN3CCOCC3)c3ccccc3n2)c1 | -14 | 1 | -2 | 37* | -38 | 0
COCCNC(=O)CSc1nccn1Cc1ccc2c(c1)OCO2 | 4 | 43* | 0 | -6 | 2 | -10
Cc1ccc(S(=O)(=O)N(C)C[C@H]2Oc3ccc(NC(=O)CCCN(C)C)cc3C(=O)N([C@@H](C)CO)C[C@H]2C)cc1 | · | 0 | · | · | · | ·
CN(C)c1ccc(/C=C/c2nc3ccccc3s2)cc1 | 6 | · | 11* | -4 | 8 | -19
COc1ccc(CCN(C(=S)Nc2ccccc2)C2CC(=O)N(c3ccccc3)C2=O)cc1 (stereo not given) | -9 | · | 17* | -9 | -13 | 13
SMILES | ZTA counter | FGF22 binding | NR3A LBD binder | DNA FID counter | NS3 helicase inh | EBNA-1 inhibitor
CCNC(=O)N1CCN(c2ccc(N3CCN(Cc4ccccc4)[C@H](C)C3)c(C)c2)[C@@H](C)C1 | · | 40* | · | · | · | ·
Cc1ccc(/C=N/NC(=O)c2nnn(-c3nonc3N)c2CSc2ccccc2)cc1 | -3 | 0 | 40* | -4 | -33 | 4
Cc1ccc(SCC(=O)Nc2ccc(N3CCN(C)CC3)c(F)c2)c(C)c1 | 3 | 1 | -2 | 39* | -72 | -5
O=C(COC(=O)c1cccnc1Cl)Nc1cccc(S(=O)(=O)N2CCOCC2)c1 | · | 0 | -1 | · | · | ·
Cc1cc(C)nc(NS(=O)(=O)c2ccc(NC(=O)C(C)C)cc2)n1 | 6 | 0 | 0 | -1 | 12 | -15
C[C@@H]1CN([C@@H](C)CO)C(=O)c2cc(NC(=O)C3CCCCC3)ccc2O[C@H]1CN(C)C(=O)NC1CCCCC1 | · | 0 | · | · | · | ·
Cc1ccc(S(=O)(=O)Nc2ccc3c(c2)C(=O)N([C@H](C)CO)C[C@H](C)[C@@H](CN(C)S(=O)(=O)c2ccc(F)cc2)O3)cc1 | · | 0 | · | · | · | ·
